Test results as given in PMC2217063 (The Journal of General Physiology, 1997).
Values joined by “and” are separate entries in the source; they are usually repeats but may differ in a detail not shown here. Equal entries are not always repeated. Where two headings read alike, the source gives them in different places. Values belong to the compound of their own block, whether it stands above or below them.

Key:
Na,K-ATPase [1] = target: T1, Na,K-ATPase (Canis lupus familiaris, UniProt P50997); assay: Na,K-ATPase activity at 37°C with different anions; type: biochemical, dog; conditions: 400 mM vs 40 mM
Summary of the method: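 Enzyme purified from outer-medulla microsomes. […] Salts: 40 mM Na+/8 mM K+/3.5 mM Mg2+ or 400 mM Na+/80 mM K+/10 mM Mg2+. Preincubated 20 min at 37°C; started with ATP, 4 mM final.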

Na,K-ATPase [2] = target: T1, Na,K-ATPase; assay: K- and ADP-chases of the phosphointermediate; type: biochemical, dog; conditions: for ratio of interconversion rate constants, k12/k21: twin 2-pool model
Na,K-ATPase [3] = target: T1, Na,K-ATPase; type: biochemical, dog
Na,K-ATPase [4] = target: T1, Na,K-ATPase; assay: Na-ATPase activity and rate constant of blank chase at 4, 17 and 27°C; type: biochemical, dog; conditions: both Na-ATPase activity and rate constant of blank chase
Summary of the method: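 Na-ATPase measured without K+ in imidazole MOPS with Na3EGTA and NaNO3 at 40 or 400 mM, started with ATP, 4 mM final. Rate constant taken from the blank chase: decay of [γ-32P]phosphoenzyme after labelling stops, with a chase lacking ADP and K+. Both run at 4, 17 and 27°C.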

Na,K-ATPase [5] = conditions: 0°C, different method; ref Klodos and Nørby, 1987; cited from earlier work
[6] = 45 mM Na^+, replacement cation to a sum of 500 mM, nitrate, 4°C, prep. A
[7] = 200 mM Na^+, replacement cation to a sum of 500 mM, nitrate, 4°C, prep. B
[8] = 500 mM Na^+, no replacement cation, nitrate, 4°C, enzyme prep. A

effect on Na,K-ATPase activity of increasing the salt concentration to 400 mM (Na,K-ATPase [1]): no effect
SMILES: CC(=O)O [acetate]

ratio of interconversion rate constants, k12/k21 (Na,K-ATPase [2]; 160 mM NaCl, 4°C): > 5
ratio of interconversion rate constants, k12/k21 (Na,K-ATPase [2]; 600 mM NaCl, 4°C): 0.25
SMILES: [Cl-].[Na+] [NaCl]

SMILES: N=C(N)NCCC[C@H](N)C(=O)O [Arg^+, arginine^+]
E1P (amount of K-resistant E1P) (Na,K-ATPase [3]; [6]): 97%
E1P (amount of K-resistant E1P) (Na,K-ATPase [3]; [7]): 97%

SMILES: O=[N+]([O-])[O-].[Na+] [NaNO3]
effect on rate constant of dephosphorylation in a blank chase (Na,K-ATPase [2]; 4°C, concentration increased from 40 to 400 mM): inhibited dephosphorylation
activation energy (ΔH) in 400 mM relative to 40 mM NaNO3 (Na,K-ATPase [4]): 1.3 fold

E1P (amount of K-resistant E1P) (Na,K-ATPase [3]; 45 mM Na^+, replacement cation to a sum of 500 mM, nitrate, 4°C, prep. C): 80%
E1P (amount of K-resistant E1P) (Na,K-ATPase [3]; 200 mM Na^+, replacement cation to a sum of 500 mM, nitrate, 4°C, prep. C): 79%
SMILES: CNC[C@H](O)[C@@H](O)[C@H](O)[C@H](O)CO [NMG^+, N-methylglucamine]

effect on Na,K-ATPase activity of increasing the salt concentration to 400 mM (Na,K-ATPase [1]): no effect
SMILES: Cl [chloride]

E1P (amount of K-resistant E1P) (Na,K-ATPase [3]; [6]): 68%
E1P (amount of K-resistant E1P) (Na,K-ATPase [3]; [7]): 56%
SMILES: CCN(CC)CC [Et3N^+, triethylamine]

k(off), rate constant of dissociation of ATP from ATP·E1 (Na,K-ATPase [3]; [8]): 1.1 ± 0.10 s⁻¹ and 1.3 ± 0.20 s⁻¹
k off, rate constant of dissociation of ATP, range over all media of Table III (Na,K-ATPase [3]; 45-500 mM Na^+, 4°C, no correlation with [Na^+]): 0.7 to 1.9 s⁻¹
SMILES: Nc1ncnc2c1ncn2[C@@H]1O[C@H](COP(=O)(O)OP(=O)(O)OP(=O)(O)O)[C@@H](O)[C@H]1O [ATP, reference compound]
rate constant of dissociation of ATP (Na,K-ATPase [5]): 1.5 to 3.5 s⁻¹

K(internal) = [ADP·E1P]/[ATP·E1] (Na,K-ATPase [3]; 45 mM Na^+): ~2
K int in 45 mM Na^+ relative to 200 mM Na^+ in each medium (Na,K-ATPase [3]; 45 mM vs 200 mM Na^+): 2.1–2.5 fold
K int = [ADP·E1P]/[ATP·E1] (Na,K-ATPase [3]; 200 mM Na^+): 0.5–1.4
K int = [ADP·E1P]/[ATP·E1] (Na,K-ATPase [3]; 500 mM Na^+): 0.1–0.3
K(internal) = [ADP·E1P]/[ATP·E1] (Na,K-ATPase [3]; 500 mM Na^+): ~0.2
E1P (amount of K-resistant E1P) (Na,K-ATPase [3]; [8]): 95%
effect on interconversion rate constants (Na,K-ATPase [2]; 240 mM NaNO3 vs 30 mM NaNO3 plus 210 mM TrisNO3, 4°C): not affected significantly
SMILES: [Na+] [Na^+]

SMILES: O=[N+]([O-])O [nitrate]
amount of E1P in nitrate relative to acetate (Na,K-ATPase [2]; 30 mM Na^+, 250 mM Lys^+): sevenfold larger
initial amount of E1P (Na,K-ATPase [2]; 280 mM anion, 30 mM Na^+, 250 mM lysine^+, 4°C, 2-pool model): 36%
